According to ChEMBL document CHEMBL4431364, “Discovery and synthetic optimization of a novel scaffold for hydrophobic tunnel-targeted autotaxin inhibition” (Bioorg Med Chem, 2016):

Target: T1, Autotaxin (Homo sapiens, UniProt Q13822)
Experiment: Inhibition of C-terminal FLAG tagged human recombinant ATX expressed in insect sf9 cells at 10 uM using FS-3 as substrate measured every 2 mins for 60 mins by FRET assay
Outline: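 10 μM compound with 10 nM human FLAG-fusion ATX in pH 8.0 Tris buffer (30 μM BSA, 1 mM CaCl2, 1 mM MgCl2, 5 mM KCl, 140 mM NaCl) and 1 μM FS-3. Fluorescence at ex 485/em 520 nm read every 2 min for 60 min at 37 °C. Normalized to no-ATX (0%) and ATX without compound (100%). Triplicate.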

inhibition	SMILES
36.7%	CCCCCCCCCCCC[N+](C)(C)CC(O)C(O)C(O)C(O)CO (stereo not drawn)
36.2%	CN(C)CCCCN(CCCN(C)C)Cc1cccc2ccccc12
-4.83%	COc1ccc(C2OCC3OC(OC)C(O)C(O)C3O2)cc1OCc1ccccc1 (stereo not drawn)
-0.99%	Cn1ncc2c(Cl)nc(-c3cc4cc([N+](=O)[O-])ccc4o3)nc21
8.67%	Cc1ccc(SCC(=O)Nc2ccc(C(=O)NC(C)(C)C)cc2)cc1
46.4%	Cc1ccc2cc(C#N)c(N3CCCN(C(=O)c4ccc(F)cc4F)CC3)nc2c1
32.3%	O=C(O)c1ccc(N2CCN(C(=O)COc3cccc(F)c3)CC2)cc1
5.7%	O=C(c1ccco1)N1CCN(C(=O)C2CCCN2C(=O)CC2C=CCC2)CC1 (stereo not drawn)
27.6%	O=C(O)c1ccc(N2CCN(C(=O)COc3ccccc3Cl)CC2)cc1
4.63%	Cc1cc(OCC(=O)Nc2ccc(-c3nc4ncccc4o3)cc2)ccc1Cl
13.3%	CC(C)/C=C/C(=O)N1CCN(C(=O)C2CCC3C4CC=C5CC(O)CCC5(C)C4CCC23C)CC1 (stereo not drawn)
7.68%	CCCCC(CC)C(=O)Nc1nnc(C2CCCCC2)s1 (stereo not drawn)
-8.29%	CCC(C)c1ccc(OCC(=O)Nc2cc(OC)c(OC)cc2C(=O)O)cc1 (stereo not drawn)
46.1%	O=C(COc1ccccc1Cl)N1CCN(c2ccc([N+](=O)[O-])cc2)CC1
10.7%	CC(C)(C)c1ccc(NC(=O)COC(=O)c2ccc([N+](=O)[O-])s2)cc1
10.9%	O=C(O)c1ccc(N2CCN(C(=O)COc3ccccc3C(F)(F)F)CC2)cc1
1.44%	Cc1nn(-c2ccccc2)c(O)c1/N=C1\C(=O)N(C)c2ccc(Br)cc21
32.5%	CC(C)(C)CN(Cc1cccc(CN)c1)C(=O)c1ccc(-c2ccccc2)nc1
21.7%	CCc1ccc2c(c1)c1nnc(SCC(=O)Nc3nnc(C(C)C)s3)nc1n2C
0.32%	COc1ccc(C(=O)Oc2c(Br)cc(Br)c3cccnc23)cc1
5.82%	O=c1/c(=C/C=C/c2ccc([N+](=O)[O-])o2)sc2nc3ccccc3n12
9.03%	Clc1ccc(Cl)c2c1CC(N1CCN(c3ncccn3)CC1)S2 (stereo not drawn)
10.5%	C=C(C)c1cccc(C(C)(C)NC(=O)N2CCN(C(=O)OCC)CC2)c1
49.2%	O=C(COc1cccc(C(F)(F)F)c1)N1CCN(c2ccccc2[N+](=O)[O-])CC1
10.5%	CC1=NC(c2cccc(C)c2)C(O)=C1/C=C1/C(=O)N(c2ccc(C)cc2C)N=C1C (stereo not drawn)

inhibition	SMILES
4.83%	COc1ccc(N2C(=O)/C(=C/c3ccc(O)c([N+](=O)[O-])c3)SC2=S)cc1
7.92%	Cc1c(Cl)c(-c2nnc(NCC(C)C)s2)nn1C
9.16%	CCCCOCCCNc1cc(-c2cccc(C)c2)ncn1
16.9%	COc1cc(C(=O)Nc2ccc(C(C)=O)cc2)c(Br)c(OC)c1OC
-3.35%	CCOc1ccc(N2C(=O)/C(=C3\C(=O)Nc4ccc(Br)cc43)SC2=S)cc1
-2.55%	COc1ccc(/C=N/c2cc(C)ccc2C)cc1OC
2.48%	CC[n+]1c(Cc2nn3c(C)cc(C)nc3[n+]2CC)nn2c(C)cc(C)nc21
2.55%	O=C(Nc1ccccc1)N1CC(O)C(N2CCN(Cc3ccccc3)CC2)C1 (stereo not drawn)
35.2%	O=C(COc1ccccc1F)N1CCN(c2ccc([N+](=O)[O-])cc2)CC1
-2.35%	COC(=O)c1sc(NC(=O)c2cc(C)ccc2Cl)c(C#N)c1C
-0.74%	O=C1N=C(Nc2ccccc2)SC1Cc1ccc(-c2cccc(Br)c2)o1 (stereo not drawn)
40.8%	Cc1ccccc1Nc1nc(C2(C)CC3(CC(COCC(C)C)OC3=O)C(=O)O2)cs1 (stereo not drawn)
15.6%	CCOC(=O)c1c(C)[nH]c(C(=O)OCC(=O)NCc2ccco2)c1C
38%	CCCCOc1ccc(S(=O)(=O)N2CC(NCc3ccco3)CC2C(=O)CNO)cc1 (stereo not drawn)
46.4%	C=C(Br)C(=O)N1CCN(C(=O)CCSc2ccc3ccccc3c2)CC1
20.6%	CC(C)COc1cnc(SSc2ncc(OCC(C)C)cn2)nc1
18.6%	COC(CNCc1cc(Cl)c(CNCC(OC)OC)cc1Cl)OC
9.17%	CSc1cccc2c(C)cc(N3CCN(c4ccc(F)cc4)CC3)nc12
6.1%	O=C(O)c1ccc(N2CCN(C(=O)COc3ccccc3F)CC2)cc1
13.4%	O=S(=O)(c1cc(-c2ccon2)cs1)N1CCN(Cc2ccc3c(c2)OCO3)CC1
34.7%	CCc1ccc(OCC(=O)Nc2ccc(-c3nc4ccccc4o3)cc2)cc1
12.1%	CC(C)c1ccc(NC(=O)c2cc([N+](=O)[O-])ccc2Cl)cc1
19.8 to 42.8%	CC(C)(C)CN(Cc1cccc(CN)c1)C(=O)c1ccc(-c2ccc(F)cc2)nc1
30.3%	CON1CC/C(=C\c2cc(C(C)(C)C)c3c(c2)C(C)(C)CO3)C1=O
-1.86%	Cn1ncc2c1ncn1nc(-c3ccc(Cn4cc(Cl)cn4)o3)nc21

inhibition	SMILES
43%	O=C(O)c1ccc(N2CCN(C(=O)COc3cccc(C(F)(F)F)c3)CC2)cc1
14.2%	CCN1CCN(c2cc(C)c3ccc(Cl)cc3n2)CC1
6.68%	COc1ccc(/C(N)=N/OC(=O)COc2ccc(C(C)(C)C)cc2Br)cc1OC
15.2%	O=C(COc1ccccc1F)N1CCN(c2cccc([N+](=O)[O-])c2)CC1
25.5%	COc1ccc2oc(C(=O)NCCNC(=O)C3C(C=C(C)C)C3(C)C)cc2c1 (stereo not drawn)
11%	Cc1cc(NC(=O)CSc2nc3sc4c(c3c(=O)[nH]2)CCC(C)C4)no1 (stereo not drawn)
17.5%	CCc1nc(C)cc(NCC(=O)C2(O)CC3(C)CCC4C5C=CC(=O)C=C5CCC45C3C25)c1O (stereo not drawn)
19.8%	Cc1cc(C)c(C)c(S(=O)(=O)N2CCN(c3ncnc4sc(C)c(C)c34)CC2)c1C
15.4%	Cc1cc(NC(=O)CSc2nc3sc4c(c3c(=O)[nH]2)CCC(C(C)(C)C)C4)no1 (stereo not drawn)
15%	Cn1ncc(Cl)c1C(=O)NC1CCC(C(C)(C)C)CC1 (stereo not drawn)
43.4%	Cn1cc(Cl)c(C2NN=C(SCC(=O)Nc3ccc(C(C)(C)C)cc3)S2)n1 (stereo not drawn)
32.8%	CC(C)CC1C(=O)NC(C)CN1C(=O)c1ccc(-c2ccccc2)cc1 (stereo not drawn)
13.4%	Cc1ccc2cc3c(nc2c1)sc1c(SCC(=O)NCc2ccco2)ncnc13
35.1%	CCc1cc2c(cc(C(=O)NCCc3ccc(OC)c(OC)c3)n2C)s1
25.6%	O=C(CCCc1ccc([N+](=O)[O-])cc1)N1CCN(c2ccccc2F)CC1
4.09%	CCOc1ccc(N2C(=O)/C(=C\c3sccc3C)C(C(=O)OC)=C2C)cc1
-1.36%	Cc1cc(C(F)(F)F)nc2sc3c(c12)NC(c1c(Br)cnn1C)NC3=O (stereo not drawn)
-0.74%	COc1ccccc1N1CCN(/N=C(\C)c2ccc3ccccc3c2)CC1
3.59%	N#C/C(=C\c1ccc(-c2cc([N+](=O)[O-])ccc2Cl)o1)C(=O)Nc1ccccc1C(=O)O
-2.48%	Cc1nc(N2CCN(c3ccccc3F)CC2)c2c(C)c(C)sc2n1
6.06%	CCCC#CC(=O)NCC(=O)Nc1ccc2c3c(cccc13)-c1ccccc1-2
6.54%	Cc1c(Br)cc(C(=O)OCC(=O)c2ccccc2)c(C)c1C
8.43%	O=S(=O)(c1ccc(OC(F)(F)F)cc1)N1CCC(N2CCN(c3ccccc3F)CC2)CC1
7.68%	Cc1oc(C(C)(C)C)cc1C(=O)NCCNC(=O)c1cc(C(C)(C)C)oc1C

SMILES	inhibition
Cc1cc(C(=O)CSc2ccc(Cl)cc2)cc(C)c1OC(=O)N(C)C	6.06%

Target: T1, Autotaxin
Experiment: Inhibition of C-terminal FLAG tagged human recombinant ATX expressed in insect sf9 cells at 10 uM using pNP-TMP as substrate measured every 2 mins for 60 mins by absorbance

inhibition	SMILES
7.3%	O=C(O)c1ccc(N2CCN(C(=O)COc3ccccc3Cl)CC2)cc1
-0.8%	O=C(O)c1ccc(N2CCN(C(=O)COc3ccccc3C(F)(F)F)CC2)cc1
35.4%	O=C(COc1cccc(C(F)(F)F)c1)N1CCN(c2ccccc2[N+](=O)[O-])CC1
